Results from ChEMBL document CHEMBL5678806, “NMS-P937, an orally available, specific small-molecule polo-like kinase 1 inhibitor with antitumor activity in solid and hematologic malignancies” (Mol Cancer Ther, 2012).

How the values were obtained:
[1] = tested on: ACHN; test: Antiproliferative activity against human ACHN cells assessed as inhibition of cell growth incubated for 72 hrs by cell-titer glo assay; type: functional, cell-based
Procedure, shortened: (§1)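 Cells seeded 10,000–30,000/cm² (adherent) or 100,000/mL (suspension) in medium with 10% fetal calf serum; after 24 h treated in duplicate with serial dilutions for 72 h. Viable cells read by CellTiter-Glo luminescence; IC50 from sigmoidal fit; at least two independent experiments.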

[2] = biological target: Non-receptor tyrosine-protein kinase TYK2 (Homo sapiens, UniProt P29597); test: Inhibition of TYK2 (unknown origin) in presence of [gamma-33P]ATP
[3] = tested on: RPMI-8226; test: Antiproliferative activity against human RPMI-8226 cells assessed as inhibition of cell growth incubated for 72 hrs by cell-titer glo assay; type: functional, cell-based; conditions: RPMI-8226, 72 h
Procedure, shortened: (§2)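 Cells from ATCC or ECACC, kept in supplier-recommended medium with 1% penicillin-streptomycin at 37°C, 5% CO₂. Seeded at 10,000–30,000/cm² (adherent) or 100,000/mL (nonadherent) in medium with 10% fetal calf serum. Dosed after 24 h in duplicate with serial dilutions. Viable cells read by CellTiter-Glo 72 h later. IC50 from sigmoidal fit. At least two independent experiments.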

[4] = Antiproliferative activity against human NCI-H2110 cells assessed as inhibition of cell growth incubated for 72 hrs by cell-titer glo assay; type: functional, cell-based; conditions: NCI-H2110, 72 h; procedure, shortened: as §2
[5] = Inhibition of PKAalpha (unknown origin) in presence of [gamma-33P]ATP; parameters: species or system Homo sapiens
[6] = tested on: SN12C; test: Antiproliferative activity against human SN12C cells assessed as inhibition of cell growth incubated for 72 hrs by cell-titer glo assay; type: functional, cell-based
[7] = Half-life in male cynomolgus monkey at 5 mg/kg, iv by LC-MS analysis; type: ADME, organism-based, Macaca fascicularis; conditions: in vivo
[8] = tested on: NCI-H522; test: Antiproliferative activity against human NCI-H522 cells assessed as inhibition of cell growth incubated for 72 hrs by cell-titer glo assay; type: functional, cell-based; conditions: NCI-H522, 72 h; procedure, shortened: as §2
[9] = biological target: Cyclin-dependent kinase 1/cyclin B1 (Homo sapiens, UniProt P06493); test: Inhibition of CDK1/CycB (unknown origin) in presence of [gamma-33P]ATP; type: protein-complex assay
[10] = Volume of distribution at steady state in Beagle dog at 5 mg/kg, iv by LC-MS analysis; type: ADME, organism-based, Canis lupus familiaris; conditions: in vivo, read-out: Vdss
[11] = biological target: Maternal embryonic leucine zipper kinase (Homo sapiens) (UniProt Q14680); test: Inhibition of MELK (unknown origin) at 10 micromol/L in presence of [gamma-33P]ATP relative to control; conditions: dose 10.0 µmol/L
[12] = biological target: Angiopoietin-1 receptor (Homo sapiens) (UniProt Q02763); test: Inhibition of N-terminal His6-tagged recombinant human Tie2 (771 to end residues) expressed in baculovirus infected Sf21 cells assessed as residual activity at 1 uM relative to control
[13] = biological target: Eukaryotic translation initiation factor 2-alpha kinase 3 (Homo sapiens, UniProt Q9NZJ5); test: Inhibition of PERK (unknown origin) in presence of [gamma-33P]ATP
[14] = biological target: Mitogen-activated protein kinase 12 (Homo sapiens) (UniProt P53778); test: Inhibition of recombinant GST fusion protein corresponding to full-length human SAPK3 expressed in E. coli assessed as residual activity at 1 uM relative to control
[15] = Cmax in Beagle dog at 5 mg/kg, iv by LC-MS analysis; type: ADME, organism-based, Canis lupus familiaris; conditions: in vivo
[16] = biological target: cAMP-dependent protein kinase catalytic subunit PRKX (Homo sapiens) (UniProt P51817); test: Inhibition of N-terminal 6His-tagged recombinant full-length human PrKX expressed in baculovirus infected Sf21 cells assessed as residual activity at 0.1 uM relative to control
[17] = tested on: NCI-H1299; test: Antiproliferative activity against human NCI-H1299 cells assessed as inhibition of cell growth incubated for 72 hrs by cell-titer glo assay; type: functional, cell-based; conditions: NCI-H1299, 72 h; procedure, shortened: as §2
[18] = biological target: Tyrosine-protein kinase Mer (Homo sapiens) (UniProt Q12866); test: Inhibition of N-terminal GST-tagged recombinant human Mer (557 to 882 residues) expressed in baculovirus infected Sf21 cells assessed as residual activity at 1 uM relative to control
[19] = AUC in nu/nu mouse at 10 mg/kg, po by LC-MS analysis; type: ADME, organism-based; conditions: in vivo
[20] = tested on: NCI-H1650; test: Antiproliferative activity against human NCI-H1650 cells assessed as inhibition of cell growth incubated for 72 hrs by cell-titer glo assay; type: functional, cell-based; conditions: NCI-H1650, 72 h; procedure, shortened: as §2
[21] = biological target: Death-associated protein kinase 3 (Homo sapiens) (UniProt O43293); test: Inhibition of N-terminal GST tagged recombinant human ZIPK (1 to 290 residues) expressed in E. coli assessed as residual activity at 1 uM relative to control
[22] = biological target: Tyrosine-protein kinase receptor TYRO3 (Homo sapiens) (UniProt Q06418); test: Inhibition of N-terminal His6-tagged recombinant human Rse (451 to end residues) expressed in baculovirus infected Sf21 cells assessed as residual activity at 0.1 uM relative to control
[23] = tested on: SK-MEL-28; test: Antiproliferative activity against human SK-MEL-28 cells assessed as inhibition of cell growth incubated for 72 hrs by cell-titer glo assay; type: functional, cell-based; conditions: SK-MEL-28, 72 h
[24] = tested on: A549; test: Antiproliferative activity against human A549 cells assessed as inhibition of cell growth incubated for 72 hrs by cell-titer glo assay; type: functional, cell-based; conditions: A549, 72 h; procedure, shortened: as §1
[25] = biological target: Casein kinase I isoform gamma-3 (Homo sapiens) (UniProt Q9Y6M4); test: Inhibition of N-terminal 6His-tagged recombinant human CK1gamma3 (1 to 330 residues) expressed in baculovirus infected Sf21 cells assessed as residual activity at 0.1 uM relative to control
[26] = Antiproliferative activity against human AML-NS8 cells assessed as inhibition of cell growth incubated for 72 hrs by cell-titer glo assay; type: functional, cell-based; conditions: AML-NS8, 72 h; procedure, shortened: as §1
[27] = tested on: COLO-678; test: Antiproliferative activity against human COLO-678 cells assessed as inhibition of cell growth incubated for 72 hrs by cell-titer glo assay; type: functional, cell-based; conditions: COLO-678, 72 h; procedure, shortened: as §1
[28] = biological target: Proto-oncogene tyrosine-protein kinase Src (Homo sapiens) (UniProt P12931); test: Inhibition of N-Terminal His6-tagged recombinant full-length human c-SRC expressed in Sf21 cells assessed as residual activity at 0.1 uM relative to control
[29] = AUC in nu/nu mouse at 10 mg/kg, iv by LC-MS analysis; type: ADME, organism-based; conditions: in vivo
[30] = Antiproliferative activity against human GM13705 cells assessed as inhibition of cell growth incubated for 72 hrs by cell-titer glo assay; type: functional, cell-based; conditions: GM13705, 72 h
Procedure, shortened: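 Cells seeded at 10,000–30,000/cm² (adherent) or 100,000/mL (nonadherent) in medium with 10% fetal calf serum; after 24 h, treated in duplicate with serial dilutions for 72 h. Viable cell number read by CellTiter-Glo luminescence; IC50 from sigmoidal fit; at least two independent experiments.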

[31] = biological target: Tyrosine-protein kinase BTK (Homo sapiens) (UniProt Q06187); test: Inhibition of N-terminal His6-tagged recombinant full-length human BTK expressed in baculovirus infected Sf21 cells assessed as residual activity at 1 uM relative to control

Sequence of Mitogen-activated protein kinase 12 (Homo sapiens) (P53778 whole entry, the tested form may be a part): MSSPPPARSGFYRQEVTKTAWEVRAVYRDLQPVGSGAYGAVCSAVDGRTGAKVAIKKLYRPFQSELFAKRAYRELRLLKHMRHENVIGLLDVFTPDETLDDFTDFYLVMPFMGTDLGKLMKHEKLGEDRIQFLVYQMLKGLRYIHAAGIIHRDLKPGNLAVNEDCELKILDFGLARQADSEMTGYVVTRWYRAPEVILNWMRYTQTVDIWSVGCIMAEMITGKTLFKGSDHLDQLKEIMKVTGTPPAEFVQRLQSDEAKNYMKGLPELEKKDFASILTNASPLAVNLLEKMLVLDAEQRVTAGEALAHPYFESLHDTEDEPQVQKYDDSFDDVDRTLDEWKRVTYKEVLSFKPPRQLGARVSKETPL
Sequence of cAMP-dependent protein kinase catalytic subunit PRKX (Homo sapiens) (P51817 whole entry): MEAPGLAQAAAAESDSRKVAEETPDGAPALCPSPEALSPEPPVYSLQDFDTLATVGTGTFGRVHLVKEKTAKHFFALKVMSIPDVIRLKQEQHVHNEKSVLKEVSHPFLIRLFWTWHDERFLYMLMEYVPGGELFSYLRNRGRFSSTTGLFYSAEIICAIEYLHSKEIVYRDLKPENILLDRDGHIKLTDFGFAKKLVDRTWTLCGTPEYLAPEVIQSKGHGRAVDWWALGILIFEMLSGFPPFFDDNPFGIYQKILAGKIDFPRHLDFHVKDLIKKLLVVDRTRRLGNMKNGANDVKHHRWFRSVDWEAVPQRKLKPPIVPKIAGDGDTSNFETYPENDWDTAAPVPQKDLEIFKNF
Sequence of Death-associated protein kinase 3 (Homo sapiens) (O43293 whole entry, looked up, the tested form may be a part): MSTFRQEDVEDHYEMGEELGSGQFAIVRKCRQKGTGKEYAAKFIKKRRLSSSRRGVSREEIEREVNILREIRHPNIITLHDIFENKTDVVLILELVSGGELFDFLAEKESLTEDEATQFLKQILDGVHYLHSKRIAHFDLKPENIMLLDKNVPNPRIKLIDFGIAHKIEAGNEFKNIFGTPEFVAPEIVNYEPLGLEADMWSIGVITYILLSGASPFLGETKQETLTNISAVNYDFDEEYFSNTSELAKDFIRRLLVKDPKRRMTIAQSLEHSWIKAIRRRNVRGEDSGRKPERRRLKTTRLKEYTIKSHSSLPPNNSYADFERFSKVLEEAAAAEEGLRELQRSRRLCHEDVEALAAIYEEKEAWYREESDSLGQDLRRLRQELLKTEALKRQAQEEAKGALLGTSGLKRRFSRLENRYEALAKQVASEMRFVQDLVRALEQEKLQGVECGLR
Sequence of Eukaryotic translation initiation factor 2-alpha kinase 3 (Q9NZJ5 whole entry, the tested form may be a part): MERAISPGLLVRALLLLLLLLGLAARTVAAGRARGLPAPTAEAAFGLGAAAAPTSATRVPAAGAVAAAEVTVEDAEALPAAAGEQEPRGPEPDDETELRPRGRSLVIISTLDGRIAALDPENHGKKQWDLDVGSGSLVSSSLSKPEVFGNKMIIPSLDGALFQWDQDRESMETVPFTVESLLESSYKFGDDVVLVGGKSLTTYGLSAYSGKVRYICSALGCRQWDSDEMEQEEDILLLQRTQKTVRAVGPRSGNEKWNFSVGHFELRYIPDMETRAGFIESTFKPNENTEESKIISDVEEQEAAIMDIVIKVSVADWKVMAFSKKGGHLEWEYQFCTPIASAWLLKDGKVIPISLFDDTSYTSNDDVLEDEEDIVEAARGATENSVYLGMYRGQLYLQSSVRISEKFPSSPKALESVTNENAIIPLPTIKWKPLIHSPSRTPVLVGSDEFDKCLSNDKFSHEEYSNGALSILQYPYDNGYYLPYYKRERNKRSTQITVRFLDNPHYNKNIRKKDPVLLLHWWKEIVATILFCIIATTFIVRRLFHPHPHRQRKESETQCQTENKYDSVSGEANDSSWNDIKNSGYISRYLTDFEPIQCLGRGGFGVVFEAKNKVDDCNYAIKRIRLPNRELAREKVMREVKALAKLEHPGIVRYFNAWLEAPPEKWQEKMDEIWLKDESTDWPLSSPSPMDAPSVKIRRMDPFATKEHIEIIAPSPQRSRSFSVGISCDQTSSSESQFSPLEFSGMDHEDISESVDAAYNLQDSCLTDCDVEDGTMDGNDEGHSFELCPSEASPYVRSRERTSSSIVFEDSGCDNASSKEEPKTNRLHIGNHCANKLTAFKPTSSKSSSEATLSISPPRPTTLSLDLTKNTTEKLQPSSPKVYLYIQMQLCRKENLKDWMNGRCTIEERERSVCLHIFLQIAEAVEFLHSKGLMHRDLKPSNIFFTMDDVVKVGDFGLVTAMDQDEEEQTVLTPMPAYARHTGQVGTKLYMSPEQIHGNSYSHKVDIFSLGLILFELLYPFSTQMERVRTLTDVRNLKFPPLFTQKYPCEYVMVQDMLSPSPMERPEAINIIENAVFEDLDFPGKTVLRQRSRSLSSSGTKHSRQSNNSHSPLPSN
Sequence of Cyclin-dependent kinase 1/cyclin B1 (P06493 whole entry): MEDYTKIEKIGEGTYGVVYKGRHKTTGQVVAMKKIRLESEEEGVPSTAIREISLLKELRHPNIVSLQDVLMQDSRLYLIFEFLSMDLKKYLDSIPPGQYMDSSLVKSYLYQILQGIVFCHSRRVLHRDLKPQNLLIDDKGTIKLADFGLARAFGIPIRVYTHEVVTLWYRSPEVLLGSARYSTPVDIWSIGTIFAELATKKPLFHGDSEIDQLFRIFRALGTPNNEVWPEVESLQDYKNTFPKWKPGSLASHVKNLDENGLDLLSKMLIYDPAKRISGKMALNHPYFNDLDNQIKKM
Sequence of Cyclin-dependent kinase 1/cyclin B1 (P14635 whole entry, further chain): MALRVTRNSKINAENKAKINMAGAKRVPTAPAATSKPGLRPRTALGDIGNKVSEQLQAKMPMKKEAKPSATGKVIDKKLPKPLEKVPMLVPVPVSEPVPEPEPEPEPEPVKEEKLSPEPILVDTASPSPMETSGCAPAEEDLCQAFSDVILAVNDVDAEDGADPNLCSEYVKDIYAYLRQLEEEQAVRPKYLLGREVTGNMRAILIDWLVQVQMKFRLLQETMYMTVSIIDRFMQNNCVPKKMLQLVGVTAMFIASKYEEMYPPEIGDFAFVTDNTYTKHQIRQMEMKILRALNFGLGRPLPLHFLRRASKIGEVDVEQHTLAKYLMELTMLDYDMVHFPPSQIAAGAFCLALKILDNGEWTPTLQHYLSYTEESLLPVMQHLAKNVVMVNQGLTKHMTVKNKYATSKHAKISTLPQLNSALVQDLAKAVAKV
Sequence of Tyrosine-protein kinase Mer (Homo sapiens) (Q12866 whole entry, the tested form may be a part): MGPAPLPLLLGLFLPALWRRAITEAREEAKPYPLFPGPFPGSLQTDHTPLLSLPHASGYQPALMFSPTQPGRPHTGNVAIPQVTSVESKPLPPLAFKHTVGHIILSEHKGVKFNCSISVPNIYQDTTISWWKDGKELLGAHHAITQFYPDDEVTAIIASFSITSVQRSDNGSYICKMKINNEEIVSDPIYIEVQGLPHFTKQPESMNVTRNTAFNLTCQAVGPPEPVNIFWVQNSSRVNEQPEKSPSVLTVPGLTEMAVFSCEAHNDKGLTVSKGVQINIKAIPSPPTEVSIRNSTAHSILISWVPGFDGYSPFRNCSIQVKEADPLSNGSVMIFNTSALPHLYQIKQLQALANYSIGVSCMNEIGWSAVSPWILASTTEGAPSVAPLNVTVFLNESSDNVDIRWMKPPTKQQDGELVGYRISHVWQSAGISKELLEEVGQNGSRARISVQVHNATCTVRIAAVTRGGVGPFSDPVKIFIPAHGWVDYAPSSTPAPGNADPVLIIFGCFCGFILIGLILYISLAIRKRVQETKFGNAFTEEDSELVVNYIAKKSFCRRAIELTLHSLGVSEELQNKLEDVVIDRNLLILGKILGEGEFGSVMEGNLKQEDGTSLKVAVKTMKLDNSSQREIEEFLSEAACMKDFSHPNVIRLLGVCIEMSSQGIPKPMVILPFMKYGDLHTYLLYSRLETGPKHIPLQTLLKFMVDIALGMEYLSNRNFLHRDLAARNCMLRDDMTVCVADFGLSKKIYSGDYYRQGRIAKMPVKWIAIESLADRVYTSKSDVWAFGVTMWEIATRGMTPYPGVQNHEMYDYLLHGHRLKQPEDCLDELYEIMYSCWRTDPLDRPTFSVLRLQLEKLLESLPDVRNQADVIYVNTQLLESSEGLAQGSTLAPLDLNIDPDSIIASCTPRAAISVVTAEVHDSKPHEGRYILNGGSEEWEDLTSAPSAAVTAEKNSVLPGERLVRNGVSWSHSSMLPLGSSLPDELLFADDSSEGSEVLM
Sequence of Tyrosine-protein kinase receptor TYRO3 (Homo sapiens) (Q06418 whole entry): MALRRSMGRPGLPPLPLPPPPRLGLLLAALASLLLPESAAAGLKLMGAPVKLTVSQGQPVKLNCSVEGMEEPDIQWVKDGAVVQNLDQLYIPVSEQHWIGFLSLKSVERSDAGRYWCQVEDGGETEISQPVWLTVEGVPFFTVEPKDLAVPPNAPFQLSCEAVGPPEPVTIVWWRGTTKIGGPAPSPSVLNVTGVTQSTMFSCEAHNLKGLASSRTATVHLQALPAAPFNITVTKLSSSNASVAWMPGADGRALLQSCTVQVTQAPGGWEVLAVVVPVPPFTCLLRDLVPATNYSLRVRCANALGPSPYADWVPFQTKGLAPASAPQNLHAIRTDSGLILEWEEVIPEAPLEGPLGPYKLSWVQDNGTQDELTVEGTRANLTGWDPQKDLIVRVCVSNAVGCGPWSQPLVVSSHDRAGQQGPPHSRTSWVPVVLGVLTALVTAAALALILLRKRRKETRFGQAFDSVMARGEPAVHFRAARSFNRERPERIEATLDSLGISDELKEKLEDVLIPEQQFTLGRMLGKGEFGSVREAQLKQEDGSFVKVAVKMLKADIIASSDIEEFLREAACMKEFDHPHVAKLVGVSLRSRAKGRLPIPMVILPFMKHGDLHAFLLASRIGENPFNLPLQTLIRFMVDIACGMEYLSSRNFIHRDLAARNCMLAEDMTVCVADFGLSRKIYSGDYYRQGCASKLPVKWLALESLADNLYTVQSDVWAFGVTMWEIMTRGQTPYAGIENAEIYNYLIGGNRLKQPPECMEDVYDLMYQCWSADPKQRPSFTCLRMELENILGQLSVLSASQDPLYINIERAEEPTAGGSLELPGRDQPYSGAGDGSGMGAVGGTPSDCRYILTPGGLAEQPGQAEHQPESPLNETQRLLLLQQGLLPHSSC

## CN1CCN(c2ccc(OC(F)(F)F)c(Nc3ncc4c(n3)-c3c(c(C(N)=O)nn3CCO)CC4)c2)CC1 [ONVANSERTIB]
[1]
  IC50: 0.429 µM
[2]
  IC50: > 10 µM
[3]
  IC50: 0.128 µM
[4]
  IC50: 0.068 µM
[5]
  IC50: > 10 µM
[6]
  IC50: 0.062 µM
[7]
  half-life: 5 h
[8]
  IC50: 0.034 µM
[9]
  IC50: > 10 µM
[10]
  Vd: 9.5 L/kg
[11]
  inhibition: 95.5%
[12]
  Activity: 114%
[13]
  IC50: > 10 µM
[14]
  Activity: 113%
[15]
  Cmax: 1.7 µM
[16]
  Activity: 90%
[17]
  IC50: 0.347 µM
[18]
  Activity: 64%
[19]
  AUC: 2 µM·h
[20]
  IC50: 2.42 µM
[21]
  Activity: 87%
[22]
  Activity: 137%
[23]
  IC50: 0.078 µM
[24]
  IC50: 0.175 µM
[25]
  Activity: 96%
[26]
  IC50: 0.036 µM
[27]
  IC50: 0.354 µM
[28]
  Activity: 43%
[29]
  AUC: 8.6 µM·h
[30]
  IC50: 0.162 µM
[31]
  Activity: 84%
